Experiment [1] is described as follows: Inhibition of mouse tryptase in mouse bone marrow mast cell lysate. The procedure, abridged:
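Lysate (detergent/hypotonic buffer) of CBA/J mouse femoral bone marrow cells cultured 5 weeks with mouse IL-3 (>99% mast cells), used at 8 × 10⁴ cell equiv/mL as tryptase source. 10 min 37 °C preincubation with varied inhibitor levels. Then 0.2 mM tosyl-Gly-Pro-Arg-pNA in Tris pH 8.0 buffer, 30 min 37 °C; absorbance at 405 nm.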

Experiment [2] can be described thus: Inhibition of bovine trypsin. Further details: species or system Bos taurus. In short, it runs like this:
(§1)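 Purified enzyme, preincubated 10 min at 37 °C with a range of inhibitor concentrations. Substrate: 0.2 mM N-p-tosyl-Gly-Pro-Arg p-nitroanilide, in 0.1 M Tris pH 8.0 with 1 mM CaCl2, 1 mM MgCl2, 1 M glycerol and 0.1% Triton X. Then 30 min at 37 °C; absorbance read at 405 nm.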

Experiment [3] is described as follows: Inhibition of human tryptase in human cultured mast cell lysate. In short, it runs like this:
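Tryptase source: lysate (detergent/hypotonic buffer) of umbilical cord blood-derived human mast cells, ≥12 weeks in culture with SCF and IL-6, 100% pure; 8 × 10³ cell equiv/mL lysate. Preincubated 10 min at 37 °C with varied inhibitor. Substrate: 0.2 mM tosyl-Gly-Pro-Arg-pNA, Tris pH 8.0 buffer; 30 min at 37 °C; A405.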

In a further experiment the target is Prothrombin (Homo sapiens, UniProt P00734). Description: Inhibition of human thrombin. In short, it runs like this:
as §1

*1 amine or outer side, *2 acyl side, *3 side chain or, on linkers, in order; H or OH if unused. Where a SMILES comes first, the peptide text is derived from it. Bridges are numbered along the chain shown (N, C = ends). [ ]: non-standard residue; d: D form. The star is where a group is joined. Arg(ψCOCO) = N=C(N)NCCC[C@H](N[*:1])C(=O)C(=O)[*:2]; X1 = O=C(/C=C/[C@H](Cc1ccc(O)cc1)N[*:1])[*:2]; aIle = CC[C@@H](C)[C@H](N)C(=O)O; Dap = NC[C@H](N)C(=O)O; PhAc = O=C(Cc1ccccc1)*

The term IC50 denotes the midpoint of a concentration-inhibition curve. A high value points to weaker potency in that assay.

`CCC(C)CC(=O)N[C@@H](C)C(=O)N[C@H]1CNC(=O)/C=C/[C@H](Cc2ccc(O)cc2)NC(=O)[C@H]([C@H](C)CC)NC(=O)C(=O)[C@H](CCCNC(=N)N)NC(=O)[C@@H]2CCCN2C1=O` (some centres not stated) [CYCLOTHEONAMIDE E4]: the IC50 is 6.5 nM in experiment [1], 5.9 nM in experiment [2], 5.1 nM in experiment [3] and 7.4 nM against Prothrombin.
Regarding `CCC(C)CC(=O)N[C@@H](C)C(=O)N[C@H]1CNC(=O)/C=C/[C@H](Cc2ccc(O)c(O)c2)NC(=O)[C@H]([C@H](C)CC)NC(=O)C(=O)[C@H](CCCNC(=N)N)NC(=O)[C@@H]2CCCN2C1=O` (some centres not stated) [CYCLOTHEONAMIDE E5], the half-maximal inhibitory concentration (IC50) in experiment [1] stood at 54.1 nM; in experiment [2], 37.3 nM; in experiment [3], 84.7 nM; against Prothrombin it was 67.9 nM.
For `CC[C@@H](C)[C@@H]1NC(=O)C(=O)[C@H](CCCNC(=N)N)NC(=O)[C@@H]2CCCN2C(=O)[C@@H](NC(=O)[C@H](C)NC(=O)Cc2ccccc2)CNC(=O)/C=C/[C@H](Cc2ccc(O)cc2)NC1=O` [CYCLOTHEONAMIDE E] (PhAc-A[Dap]P[Arg(ψCOCO)][aIle][X1]; lactam 2-C), the IC50 in experiment [1] was 17 nM; in experiment [2], 10.6 nM; in experiment [3] it was 6.9 nM; on Prothrombin it was 16.1 nM.
